KLK5 inh – kallikrein 5 (human) inhibition | Q9Y337 | recombinant hK5, fluorogenic AMC substrate cleavage | inhibition, % at 5 µM | 0.59% of 210,000 active | AID 873;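 active means inhibition of 40% or more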
FXIa inh – inhibitors of human coagulation factor XIa. AID 798. purified FXIa, Boc-Glu-Ala-Arg-AMC fluorogenic substrate. inhibition, % at 5 µM. P03951. 0.14% of 220,000 active;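 active means inhibition of at least 40%; inactive means inhibition below 40%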;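 further: fluorescence of freed AMC excited at 355 nm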
Thrombin inh – blocks human thrombin protease activity. P00734. alpha-thrombin, Boc-VPR-AMC fluorogenic substrate cleavage. inhibition, % at 5 µM. 0.26% of 220,000 active. AID 1046;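 active means inhibition at or above 40%; inactive means inhibition below 40%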
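System – human alpha-thrombin · Medium – pH 7.5 Tris (50 mM) with NaCl 150 mM, Tween 20 0.05% · Compound – single-point dosing at 5 µM, 0.2% DMSO · Incubation – enzyme reaction carried out at room temperature · Technique – fluorescence of released AMC, ex 355 nm, em 460 nm · Read-out basis – % inhibition of thrombin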
FXIIa inh – factor XIIa (human) inhibition | P00748 | purified FXIIa, Boc-QGR-AMC fluorogenic substrate, 2 h | inhibition, % at 5 µM | 0.3% of 220,000 active; in the data active means inhibition above about 40%
Target sequence (P00748 20-372 limits assumed): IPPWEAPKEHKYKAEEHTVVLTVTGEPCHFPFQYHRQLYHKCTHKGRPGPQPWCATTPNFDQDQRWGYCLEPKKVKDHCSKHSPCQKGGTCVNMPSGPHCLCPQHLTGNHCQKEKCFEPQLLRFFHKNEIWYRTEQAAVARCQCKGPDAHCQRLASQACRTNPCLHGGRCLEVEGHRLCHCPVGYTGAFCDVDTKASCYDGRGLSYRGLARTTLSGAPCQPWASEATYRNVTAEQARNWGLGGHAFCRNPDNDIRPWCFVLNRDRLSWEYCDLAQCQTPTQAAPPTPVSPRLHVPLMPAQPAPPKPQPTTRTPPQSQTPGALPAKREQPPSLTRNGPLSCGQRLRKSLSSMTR
Target sequence (P00748 373-615 limits assumed): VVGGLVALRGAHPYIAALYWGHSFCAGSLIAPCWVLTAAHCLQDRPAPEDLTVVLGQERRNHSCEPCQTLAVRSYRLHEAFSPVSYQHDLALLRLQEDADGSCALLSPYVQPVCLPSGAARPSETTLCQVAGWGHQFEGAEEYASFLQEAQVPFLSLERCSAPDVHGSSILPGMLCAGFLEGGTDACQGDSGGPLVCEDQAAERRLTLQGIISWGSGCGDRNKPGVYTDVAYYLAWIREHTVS
m-calpain inh – inhibitors of pig calpain II | 0.37% of 220,000 active | purified calpain II, fluorogenic peptide substrate, 30 min | inhibition, % at 16 µM | AID 1236;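 active means inhibition above about 50%, limit read from the data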
Furin inhibitor – blocks human furin protease activity | 0.061% of 220,000 active | purified furin, fluorogenic substrate cleavage | inhibition, % at 20 µM or 30 µM | P09958 | AID 463115; in the data active means inhibition above about 25%
Numbers stand for hits; n = inactive; x = no result given. A selection: hits, their analogues and other compounds. The true share with any hit is near 1.4%.

SMILES	KLK5 inh	FXIa inh	Thrombin inh	FXIIa inh	m-calpain inh	Furin inhibitor
COC(c1ccccc1)c1nnc(CCC(=O)N(C)Cc2cccc(-n3cccn3)c2)o1 (stereo unspecified)	x	n	40	x	n	n
CCOC(=O)c1sc(N=NC2=C(O)CCCC2=O)c(C(=O)OCC)c1C	n	n	n	n	n	n
Cc1ccc(C)c(N2CCN(C(=O)Cc3cn(C)c4ccccc34)CC2)c1	n	n	n	n	n	n
CN(C)c1ccc(C(=S)N2CCOCC2)cc1	n	n	n	45	n	n
COc1ccc(NC(=O)CSc2nc3ccccc3c(=O)n2CCCN2CCCCC2)c(OC)c1	49	n	n	n	n	n
N#Cc1c(NC(=O)CCN2C(=O)c3ccccc3C2=O)oc(-c2ccccc2)c1-c1ccccc1	n	n	n	n	n	n
Cc1ccc(-c2noc(CN3CCC(C(N)=O)CC3)n2)cc1	86.3	n	103.8	n	n	n
O=c1n(-c2ccccc2)c(=O)n2n1CCCC2	n	n	n	n	n	n
CCCCCCCCCCCCCCCC[n+]1cccc2ccccc21	n	n	n	n	99	n
CC1(C)CN(c2ccccc2)N(C(=O)c2ccc(F)cc2)C1=O	64.3	n	73.6	n	n	n
Cc1cc(C(=O)CN(Cc2ccc(F)cc2)S(=O)(=O)c2ccc3c(c2)OCCO3)c(C)n1C	n	n	n	n	58	n
NS(=O)(=O)c1ccc(NC(=S)NCc2ccc(Cl)cc2)cc1	n	n	n	n	56.0	n
COC(=O)CNC(=O)C(C)NC(=O)OCc1ccccc1 (stereo unspecified)	n	n	n	n	n	n
CCOc1ccc(NC(=O)c2nsc(Cl)c2Cl)cc1	n	n	n	n	n	n
CCCCNC(=S)NCc1ccc2[nH]c3c(c2c1)CCCC3	n	n	n	n	63	n
C/C(CC(=O)NC(C)C)=N\NC(=O)C(c1ccccc1)c1ccccc1	n	n	n	n	n	n
Cc1ccc2c(c1)nnn2C1CCN(S(=O)(=O)c2ccc(C(=O)N3CC(C)CC(C)C3)cc2)CC1 (stereo unspecified)	n	n	n	n	51	n
Cc1nc(Nc2nc3ccccc3o2)nc(C)c1C	n	n	n	n	n	n
Cc1cc(Cl)c(S(=O)(=O)N2CCCCCC2)cc1OCC(N)=O	41	n	n	n	n	n
O=C(CCN1C(=O)c2ccccc2C1=O)Nc1ccc(S(=O)(=O)N2CCOCC2)cc1	n	n	n	n	n	n
CCOC(=O)CSc1snnc1-c1ccccc1	n	n	n	58	n	n
O=C(Cc1ccccc1[N+](=O)[O-])Nc1ccccc1C(=O)N1CCCC1	n	n	n	85	n	n
CCCCC(=O)Nc1sc2c(c1-c1nc3ccccc3s1)CCN(C(C)=O)C2	n	n	n	n	n	n
CC(C)C1/C(=N/O)CC(c2ccccc2)NC1c1ccccc1 (stereo unspecified)	n	n	n	n	n	n
COC(c1ccccc1)c1nnc(CCC(=O)N(C)CCOc2ccccc2)o1 (stereo unspecified)	n	n	n	n	n	n
SMILES	KLK5 inh	FXIa inh	Thrombin inh	FXIIa inh	m-calpain inh	Furin inhibitor
Cc1ccc(NC(=O)Cc2ncc(C(F)(F)F)cc2Cl)cc1Cl	57.4	n	n	n	n	n
CC(=O)NC1CCC(C(=O)O)(c2ccccc2)C1 (stereo unspecified)	n	n	n	n	n	n
Brc1c(C[n+]2ccccc2)nc2ccccn12	n	n	n	53.1	n	n
Cc1ccc2nc(-c3ccccc3O)c(Nc3ccc4c(c3)OCCO4)n2c1	n	n	n	n	n	n
CCN(CC)C(=O)CSc1nc(-c2ccco2)cc(C(F)(F)F)c1C#N	n	n	n	n	n	n
CCOC(=O)c1c(NC(=O)CSc2nnnn2C)sc(C)c1-c1ccc(C)cc1	n	n	n	n	56	n
Cc1ccc(OC(F)F)c(NC(=O)Nc2cccc(C(F)(F)F)c2)c1	56.4	n	n	n	n	n
O=C(Oc1ccc(=O)n(-c2ccccc2)n1)c1ccc(Cl)cc1	n	51.3	n	n	n	n
Cc1ccc(-n2c(SCC(=O)Nc3cc(C)on3)nc3ccccc3c2=O)cc1	n	n	n	n	n	n
CCNC(=O)CSc1nc2ccccc2c(=O)n1-c1cccc(OC)c1	n	n	n	n	n	n
O=C(Nc1ccccc1)Nc1cccc(C(F)(F)F)c1	n	n	x	n	n	n
COc1ccc(NC(=O)C(Cl)=C(Cl)Cl)cn1	103	n	n	n	n	n
COc1cc(C(=O)Nc2nc(-c3cccs3)cs2)cc(OC)c1OC	n	n	73	n	n	n
Cc1ccc(S(=O)(=O)N(C(=O)c2ccncc2)c2ccc(OC(=O)c3ccncc3)cc2)c(C)c1	n	n	n	n	n	n
O=C(Nc1cccnc1)c1cccs1	n	n	n	n	64	n
COc1cc(/C=C(\NC(=O)c2ccccc2)C(=O)NCCO)c([N+](=O)[O-])cc1OC	n	n	n	n	n	n
COc1ccc(NC(=O)C23CC4CC(C2)CC(n2cnc(Br)n2)(C4)C3)c(C)c1	n	n	n	n	n	n
N#Cc1cc(C(=O)c2ccccc2O)cn(-c2ccc(Cl)cc2)c1=O	n	n	n	n	n	n
COc1cc(CNc2ncn[nH]2)cc(Br)c1OC	71	n	n	n	n	n
Cc1cccc(OCC(=O)NC(=S)N2CCCc3ccccc32)c1	n	n	n	n	n	n
Cc1ccc(S(=O)(=O)N(Cc2ccccc2)c2ccccc2C(=O)NCc2ccco2)cc1	n	n	n	47	n	n
O=C(CSC1CC(=O)N(CCc2ccccc2)C1=O)Nc1cccc(Cl)c1 (stereo unspecified)	n	n	n	n	n	n
CC1(C)CC(=O)C([N+](=O)[O-])=C(NCCCO)C1	n	n	n	n	n	n
O=C(C[n+]1cccc(CNC(=O)c2ccc(OC(F)F)cc2)c1)Nc1cc(C(F)(F)F)ccc1Cl	61.3	n	n	n	n	n
CC1(C)N=c2ccc([N+](=O)[O-])c(N)c2=[N+]1[O-]	n	40	n	n	n	n
SMILES	KLK5 inh	FXIa inh	Thrombin inh	FXIIa inh	m-calpain inh	Furin inhibitor
Cc1cc(C)n(-c2nc3ccccc3n3c(C)nnc23)n1	n	n	n	n	n	n
O=C(Nc1nc(=O)n(C(=O)c2cccc(C(F)(F)F)c2)s1)c1ccccc1	n	n	n	n	n	n
CCC(CO)NC1=C([N+](=O)[O-])C(=O)CC(C)(C)C1 (stereo unspecified)	50	n	n	n	n	n
COc1ccc2c(c1)CCc1c(C(=O)NCc3ccc(F)cc3)noc1-2	n	n	n	49	n	n
COC(=O)c1ccc(NC2(C#N)C(=O)Nc3ccccc32)cc1 (stereo unspecified)	n	n	n	n	n	31.4
Cc1cc(N2C(=O)[C@@H]3[C@H](C2=O)[C@@H]2C[C@H]3C(Br)C2Br)no1 (stereo partly specified)	n	n	n	n	n	n
CC(C)c1ccc(CNc2ccc([N+](=O)[O-])cn2)cc1	n	n	n	n	94	n
O=[N+]([O-])c1cccc(C2NCC(c3ccccc3Cl)c3c2[nH]c2ccccc32)c1 (stereo unspecified)	n	n	n	n	n	n
